One assay deals with DU-145. In words: Inhibitory concentration against DU145 prostate cancer cell line. Type of assay: functional, cell-based. The note with it: Homo sapiens. A digest of the protocol:
(§1)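 MTT growth assay: exponentially growing cells, (1-2) × 10^3 per well in 0.1 mL medium, were seeded on day 0 and cultured per supplier instructions. On day 1 an equal volume of medium carrying graded compound concentrations was added. On day 4 cultures received MTT (1 mg/mL in Dulbecco's PBS) for 4 h at 37 °C.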

The next assay concerns MCF7. The assay is described as follows: Inhibitory concentration against MCF-7 breast cancer cell line. Type of assay: functional, cell-based. The note with it: Homo sapiens. Put shortly: as §1
A further assay concerns U-937. In words: Inhibitory concentration against U937 lymphoma cancer cell line. It counts as functional, cell-based. The following applies: Homo sapiens. A digest of the protocol: as §1
For another assay, the system named is Granta. In words: Inhibitory concentration against Granta lymphoma cancer cell line. It counts as functional, cell-based. The note with it: Homo sapiens. Put shortly: as §1
A further assay deals with HT-29. In words: Inhibitory concentration against HT-29 colon cancer cell line. Type of assay: functional, cell-based. The following applies: Homo sapiens. Put shortly: as §1
Assay [1] has as its system RPMI-8226. The assay is described as follows: Inhibitory concentration against 8226/Dox40 (Dox-Re) cancer cell line. Type of assay: functional, cell-based. The following applies: Homo sapiens. A digest of the protocol: as §1
Assay [2] has as its system RPMI-8226. The assay is described as follows: Inhibitory concentration against 8226 myeloma cancer cell line. It counts as functional, cell-based. The following applies: Homo sapiens. A digest of the protocol: as §1
Another assay concerns HeLa. In words: Inhibitory concentration against Hela cervix cancer cell line. The following applies: Homo sapiens. It counts as functional, cell-based. A digest of the protocol:
as §1

Another assay relates to NCI-H522 (human). The assay is described as follows: Inhibitory concentration against H522 (NSCLS) cancer cell line.
In the next assay the test system is MIA PaCa-2. In words: Inhibitory concentration against MIA PaCa pancreas cancer cell line. Type of assay: functional, cell-based. The following applies: Homo sapiens. Put shortly: as §1

As to `C[C@@](O)(CCl)[C@H]1Cc2ccc3c(c2O1)-n1cc(C(=O)O)c(=O)c2cc(F)c(N4CC[C@H](N)C4)c(c21)O3`, the IC50 (usually the concentration needed to halve the response being measured) in the assay with DU-145 turned out to be 30 nM; in the assay on MCF7 it was 80 nM; in the assay with U-937, 20 nM; in the assay on Granta, 2 nM; in the assay with HT-29, 90 nM; in the assay with RPMI-8226 [1], 30 nM. The IC50 with RPMI-8226 [2] was 50 nM; with HeLa it was 130 nM; with NCI-H522 (human) it was 20 nM; with MIA PaCa-2 it was 40 nM.
Turning to `N[C@H]1CCN(c2c(F)cc3c(=O)c(C(=O)O)cn4c3c2Oc2ccccc2-4)C1`, the IC50 was found to be 470 nM with DU-145; 660 nM in the assay with MCF7; 310 nM in the assay with U-937; 90 nM with Granta; 450 nM in the assay on HT-29; 270 nM in the assay with RPMI-8226 [1]. Moreover, the IC50 in the assay on RPMI-8226 [2] stood at 270 nM; with HeLa it was 800 nM; in the assay with NCI-H522 (human), 300 nM; with MIA PaCa-2, 420 nM.
For the molecule `COc1cc2c(c3oc4c(O)cccc4c(=O)c13)C[C@H]([C@@]1(C)CO1)O2` [PSOROSPERMIN], the IC50 is 210 nM with DU-145; 570 nM in the assay with MCF7; 270 nM in the assay with U-937; 40 nM with Granta; 1110 nM in the assay on HT-29; 230 nM with RPMI-8226 [1]. Besides, the IC50 in the assay on RPMI-8226 [2] stood at 290 nM; in the assay with HeLa, 1460 nM; with NCI-H522 (human), 770 nM; in the assay with MIA PaCa-2 it was 380 nM.
Turning to `C[C@]1([C@H]2Cc3ccc4c(c3O2)-n2cc(C(=O)O)c(=O)c3cc(F)c(N5CC[C@H](N)C5)c(c32)O4)CO1`, the IC50 in the assay on DU-145 worked out at 80 nM; in the assay on MCF7, 240 nM; in the assay on U-937, 30 nM; with Granta, 4 nM; in the assay on HT-29, 140 nM; in the assay with RPMI-8226 [1], 50 nM. The IC50 was 90 nM in the assay with RPMI-8226 [2], 290 nM with HeLa, 70 nM in the assay on NCI-H522 (human) and 90 nM in the assay on MIA PaCa-2.

(Values after ChEMBL document CHEMBL1145830, “Design, synthesis, and evaluation of psorospermin/quinobenzoxazine hybrids as structurally novel antitumor agents” (J Med Chem, 2003).)
